Screens from PubChem BioAssay.
MrgX1 PAM: human MrgX1 positive allosteric modulation, primary screen; 310,000 tested, 0.63% active; MrgX1-HEK293, Fluo-4 calcium flux, FDSS; hits give high values; Q96LB2; B-score at 10 µM;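 active = plate-corrected calcium response at least 3 library SD above typical, normal starting fluorescence, not activating the receptor alone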;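 also: compound read alongside a low EC10 to EC30 dose of BAM8-22 agonist; peak minus trough fluorescence over baseline measured at the second addition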
Target sequence (Q96LB2 whole entry, looked up): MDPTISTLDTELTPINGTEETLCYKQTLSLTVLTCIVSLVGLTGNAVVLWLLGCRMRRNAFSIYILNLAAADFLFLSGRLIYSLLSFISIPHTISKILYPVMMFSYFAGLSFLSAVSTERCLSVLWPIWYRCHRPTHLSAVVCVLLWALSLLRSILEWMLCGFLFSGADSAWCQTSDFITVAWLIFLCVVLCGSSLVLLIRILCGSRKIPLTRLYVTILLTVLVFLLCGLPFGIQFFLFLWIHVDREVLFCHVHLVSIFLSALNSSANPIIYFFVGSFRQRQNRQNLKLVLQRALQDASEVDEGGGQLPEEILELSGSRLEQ
MrgX1 ag: agonists of human MrgX1 receptor; MrgX1-HEK293 cells, Fluo-4 calcium fluorescence, agonist mode; hits give high values; 310,000 tested, 0.44% active; B-score at 10 µM; Q96LB2;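 active = calcium response B-score plate-corrected fluorescence ratio at least 3 library SD, with starting fluorescence B-score inside 5 SD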
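Test system: Stable human MrgX1 HEK293 cell line | Schedule: Overnight plating before 1 h dye loading | Read-out basis: Baseline-normalised fluorescence change ratio, B-scored | Detection: Kinetic calcium dye fluorescence, Fluo-4 NW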
RGS4 inh: human RGS4 inhibition; P49798; 310,000 tested, 0.45% active; HEK293 M3R/RGS4 inducible, Fluo-4 calcium flux; hits give high values; triggered by carbachol at its EC20; B-score at 10 µM; AID 463165;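 active = B-score, a plate-corrected calcium signal, over three deviations above library mean, with baseline fluorescence within five deviations of library mean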;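 also: RGS4 expression induced by doxycycline in cells with stable M3 receptor; B-score is computed from the integrated fluorescence ratio over baseline after carbachol; higher B-score means a larger calcium signal and so more RGS4 inhibition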
Target sequence (P49798 whole entry, looked up): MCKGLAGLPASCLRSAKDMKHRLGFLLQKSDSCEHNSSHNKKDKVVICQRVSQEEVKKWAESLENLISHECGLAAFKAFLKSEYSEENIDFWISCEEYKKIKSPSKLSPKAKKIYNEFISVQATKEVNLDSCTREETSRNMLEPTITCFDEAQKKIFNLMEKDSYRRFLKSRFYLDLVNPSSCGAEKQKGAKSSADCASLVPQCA
MrgX1 antagonist: antagonists of human MrgX1 receptor; B-score at 10 µM; MRGX1-HEK293 calcium flux, Fluo-4, BAM8-22 antagonism; hits give low values; AID 588676; 310,000 tested, 1.3% active;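 active = calcium-response B-score plate-corrected more than 3 library SD below zero, starting fluorescence within 5 deviations, no agonist response on first addition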;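 also: peak minus trough fluorescence over baseline after final BAM8-22 challenge near maximal dose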
RGS4 pot: potentiators or activators of RGS4 | HEK293 M3R/inducible RGS4, carbachol calcium flux Fluo4; hits give low values | B-score at 10 µM | 310,000 tested, 0.92% active | AID 463111;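 active = B-score of the integrated calcium signal more than 4 SD below the library mean, with starting fluorescence not abnormally high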;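 also: negative B-score means reduced calcium response which marks RGS4 activation or potentiation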
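Assay system: Inducible-RGS4 HEK293 cells carrying M3 receptor | Schedule: Compound preincubation 20 min at room temperature before agonist | Signal: Kinetic calcium fluorescence imaging with Fluo4-AM dye, 2 µM | Read-out basis: B score from integrated fluorescence ratio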
MrgX1 ant reconf: human MrgX1 receptor antagonism, re-confirmation screen; shares compounds with MrgX1 antagonist; MrgX1-HEK293, BAM8-22 calcium flux, Fluo-4; hits give low values; remaining BAM8-22 calcium response % of control (hits give low values), % at 10 µM; 2,300 tested, 19% active; AID 602420;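 active = remaining agonist calcium response no higher than 100% minus 3 SD of agonist-only control wells, with starting fluorescence near control levels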;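 also: agonist BAM8-22 given at a near maximal EC90 to ECmax level; peak minus minimum fluorescence divided by baseline after agonist addition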
HEK293 Ca flux: counter-screen for MrgX1 antagonists: effect in parental HEK293 cells; shares compounds with MrgX1 antagonist; Fluo-4 calcium fluorescence, FDSS; fluorescence ratio F(max-min)/F0 at 10 µM; 4,000 tested, 2% active;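 active = duplicate-averaged calcium fluorescence ratio at least three times the standard deviation of buffer wells, a nonspecific response in parental cells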
HEK293 Ca counter: counter-screen for MrgX1 allosteric activators: effect in parental HEK293 cells; shares compounds with MrgX1 antagonist; parental HEK293 calcium flux, Fluo-4 fluorescence ratio; hits give high values; 4,000 tested, 0.4% active; fluorescence ratio F(max-min)/F0 at 10 µM;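 active = calcium fluorescence ratio, averaged over duplicates, at least 3 SD of the buffer-well ratio, meaning a nonspecific response in receptor-free cells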;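 also: untransfected parental HEK293 lacking MrgX1 used as counterscreen for MrgX1 allosteric activators; fluorescence change taken during the second addition on a kinetic imager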
HEK293 Ca cntr2: activity in parental HEK293 cells lacking MrgX1 receptor. shares compounds with MrgX1 antagonist. Fluo-4 calcium fluorescence (FDSS); hits give high values. fluorescence ratio F(max-min)/F0 at 10 µM. 4,000 tested, 8.7% active. AID 624115;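 active = calcium fluorescence ratio at least three times the spread of buffer wells, meaning a non-specific response in parental cells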
* marks the source's active call; other numbers are inactive results; i = inactive; x = not tested or not shown. In the library only some 3.5% were active in any assay of this set; here they are far more common.

SMILES	MrgX1 PAM	MrgX1 ag	RGS4 inh	MrgX1 antagonist	RGS4 pot	MrgX1 ant reconf	HEK293 Ca flux	HEK293 Ca counter	HEK293 Ca cntr2
COc1ccc(CN2CCN(Cc3ccon3)CC2CCO)c(C)c1C (stereo unspecified)	i	i	i	i	i	x	x	x	x
CCN(CC)c1ccc(C(=O)O)cc1	i	i	i	-5.7*	i	i	i	i	i
CCc1cc(-c2[nH]ncc2-c2ccc3c(c2)OCO3)c(O)cc1O	i	i	i	i	i	x	x	x	x
CC1(C)NC(=O)N(CC(=O)N2CCN(c3cccc(C(F)(F)F)c3)CC2)C1=O	i	i	i	-6.5*	i	67%*	i	i	i
COc1ccc(NC(=O)Cc2coc3ccc4ccccc4c23)cc1S(=O)(=O)N1CCOCC1	i	i	i	-6.7*	i	i	i	i	i
Fc1ccc(NC(=S)Nc2cccnc2)cc1Cl	i	i	i	-5.6*	i	i	i	i	i
CCOC(=O)/C(C#N)=C/C1=C(N2CCCC2)CC(C)(CC)OC1 (stereo unspecified)	i	i	i	i	i	x	x	x	x
CCOC(=O)N1CCN(C(=O)CN(Cc2ccc(Cl)cc2)S(C)(=O)=O)CC1	i	i	i	-6.2*	i	i	i	i	i
FC(F)(F)c1cccc(NC(=S)NCc2ccccc2)c1	i	i	i	-5.4*	i	i	i	i	58*
CCCc1cc(=O)[nH]c(SCC(=O)N(CC)c2c(N)n(Cc3ccccc3)c(=O)[nH]c2=O)n1	i	i	i	i	i	x	x	x	x
CCOc1ccc(C(=O)NCc2ccccc2)cc1Br	i	i	i	-5.4*	i	85%*	i	i	i
Cc1csc(NC(=O)c2nc3nc(C)cc(C)n3n2)n1	i	i	i	-5.4*	i	i	i	i	i
COCCN1C(=O)N[C@@H](CCc2ccccc2)[C@H](C(=O)OC)[C@H]1C	i	i	i	i	i	x	x	x	x
O=C(N/N=C/c1ccccn1)c1cccs1	i	i	i	i	i	x	x	x	x
COc1cc(OC)cc(C(=O)NC(=S)Nc2ccc(NC(=O)c3ccco3)cc2)c1	i	i	i	-5.1*	i	i	i	i	i
CC(=O)Nc1ccccc1Nc1nc(NCCO)nc(N2CCCC2)n1	i	i	i	-8.3*	i	i	i	i	i
CC(=O)Oc1ccc(C(=O)Nc2cccc(C(=O)Nc3ccccc3C(=O)O)c2)cc1	i	i	i	i	i	x	x	x	x
COc1cc(/C=C(\C#N)C(=O)Nc2ccccc2C(=O)O)cc(Cl)c1OC	i	i	i	i	i	x	x	x	x
CCCCCN(C(=O)CCC(=O)OCC(=O)Nc1cccc(SC)c1)c1c(N)n(CCCC)c(=O)[nH]c1=O	i	i	i	i	i	x	x	x	x
Cc1ccc2c(c1)COc1c3ccc(C(=O)N[C@@H](CO)C(C)C)cc3nn1-2	i	i	i	-5.7*	i	i	i	i	i
CC1CCN(C(=O)COc2ncnc3ccccc23)CC1	i	i	i	i	i	x	x	x	x
O=C(CNC(=O)C(c1ccccc1)c1ccccc1)N/N=C\c1cccc(O)c1	i	i	i	i	i	x	x	x	x
COC(=O)c1ccccc1NC(=O)C1CCCC1	i	i	i	i	i	x	x	x	x
Cc1ccc2c(c1)sc(-c1ccc(N(C)C)cc1)[n+]2C	i	i	i	-11*	i	i	0.66*	i	i
